Only some compounds are listed: those with a hit (about 27% of all), similar ones and a draw of the others.
CYP2C9 inh – blockers of cytochrome P450 2C9 activity – biochemical, luminescence, ADME assay, primary screen. P11712. CYP2C9 Supersomes, luciferin-H conversion. inhibition, % at 5 µM. 20% of 96,000 active. AID 777, 2007;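 active = blocking of liver enzyme CYP2C9 beyond about 50% at 5 µM, limit read from the data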
Target sequence (P11712 whole entry, looked up): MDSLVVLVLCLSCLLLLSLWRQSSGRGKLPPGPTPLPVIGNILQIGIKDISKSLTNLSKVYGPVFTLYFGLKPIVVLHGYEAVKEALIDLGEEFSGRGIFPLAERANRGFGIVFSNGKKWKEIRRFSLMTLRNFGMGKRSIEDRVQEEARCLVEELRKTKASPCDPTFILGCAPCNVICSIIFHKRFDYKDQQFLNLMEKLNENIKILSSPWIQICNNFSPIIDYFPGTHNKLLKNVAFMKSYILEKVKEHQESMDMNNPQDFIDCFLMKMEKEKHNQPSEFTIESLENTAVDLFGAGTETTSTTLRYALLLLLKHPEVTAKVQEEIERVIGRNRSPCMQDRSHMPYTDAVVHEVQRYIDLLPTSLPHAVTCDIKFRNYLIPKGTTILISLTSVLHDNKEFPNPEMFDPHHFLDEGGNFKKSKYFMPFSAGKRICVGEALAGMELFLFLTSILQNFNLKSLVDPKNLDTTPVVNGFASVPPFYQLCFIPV
Rev-RRE block – HIV-1 Rev-RRE binding inhibitors, primary screen, biochemical, FRET, protein-RNA interaction. Rev peptide-RRE RNA binding. inhibition, % at 8 µM. 0.79% of 97,000 active;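 active = inhibition above the screen-wide mean plus 3 SD, cut at about 35% in these data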;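 also: 0% = median DMSO wells and 100% = median Neomycin B control wells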
Target sequence (P05866 whole entry, looked up): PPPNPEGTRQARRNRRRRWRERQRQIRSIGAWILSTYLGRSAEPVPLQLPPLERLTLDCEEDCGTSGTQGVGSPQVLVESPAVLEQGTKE
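Material: labelled RRE RNA duplex and labelled Rev peptide / Buffer or medium: HEPES pH 7.5 salt buffer with EDTA / Compound dosing: single point, 8 µM final nominal compound concentration / Benchmarks: DMSO low control, neomycin B high control / Timing: 5 min preincubation and 15 min binding, 25 °C / Technique: FRET fluorescence readout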
Cav3 T inh – Cav3.2 calcium influx blockers – cell-based, Fluo-4 calcium fluorescence, FDSS, MLSMR library, primary screen; Voltage-dependent T-type calcium channel subunit alpha-1H (Homo sapiens), O95180; Cav3.2-expressing cells; stronger effect = lower value; B-score at 10 µM; 4% of 100,000 active;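 active = single-dose well whose peak fluorescence ratio is a statistical outlier from its plate by either plate-standardised score or position-corrected B-score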
CYP2C9 activ – human CYP2C9 activators, primary screen, biochemical, luminescence; Cytochrome P450 2C9 (Homo sapiens), P11712; recombinant CYP2C9, luciferin-H conversion; stronger effect = higher value; factor 1 = untreated enzyme, 0 = blocked; activation factor at 5 µM; 1.4% of 96,000 active; AID 1024, 2008;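 active = activation factor of 2 or more for CYP2C9 at a 5 µM dose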;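 also: 0 = sulfaphenazole-blocked wells and 1 = vehicle-only wells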
CYP2C19 inhib – blockers of cytochrome P450 2C19 activity – biochemical, luminescence, ADME assay, primary screen; P33261; CYP2C19 Supersomes, luciferin-H EGE luminescence, 30 min; inhibition, % at 5 µM; 21% of 96,000 active; AID 778, 2007;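 active = CYP2C19 inhibition above a set limit at 5 µM in the primary screen, cut at about 50% in these data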;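 also: plate controls were negative control wells for no effect and 2.5 mM tranylcypromine positive control for full effect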
CYP2C19 activ – human CYP2C19 activators, primary screen, biochemical, luminescence; Cytochrome P450 2C19 (Homo sapiens), P33261; recombinant CYP2C19, luciferin-H EGE luminescence; stronger effect = higher value; 0 = fully inhibited enzyme, 1 = untreated enzyme; activation factor at 5 µM; 96,000 tested, under 10 active;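 active = activation factor of at least 2 at 5 µM in the primary screen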;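 also: 0 = wells with 2.5 mM tranylcypromine and 1 = vehicle-only wells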
Active calls of the source: *.

How did CN(Cc1ccccc1)S(=O)(=O)c1cccs1 do in these assays?
CYP2C9 inh: 29; Rev-RRE block: 4; Cav3 T inh: -0.82; CYP2C9 activ: 0.7; CYP2C19 inhib: 98*; CYP2C19 activ: 0

Results for Cn1c(=O)n(CC(=O)NC2CCCCC2)c(=O)c2ccccc21 ?
CYP2C9 inh: 21; Cav3 T inh: 0.95; CYP2C9 activ: 0.8; CYP2C19 inhib: 16; CYP2C19 activ: 0.8

How did O=C1CC(c2ccccc2)CN1S(=O)(=O)c1ccccc1 (configuration not stated) do in these assays?
CYP2C9 inh: -152; Rev-RRE block: -1; Cav3 T inh: 0.067; CYP2C9 activ: 2.5*; CYP2C19 inhib: 99*; CYP2C19 activ: 0

How did O=C(CSc1ccccc1)Nc1ccc(S(=O)(=O)NCC2CCCO2)cc1 (configuration not stated) do in these assays?
CYP2C9 inh: 91*; Rev-RRE block: -1; Cav3 T inh: -2.7; CYP2C9 activ: 0.1; CYP2C19 inhib: 48; CYP2C19 activ: 0.5

How did CC(=O)Nc1nc(C)c(Oc2ccccc2)c(=O)[nH]1 do in these assays?
CYP2C9 inh: -8; Rev-RRE block: 11; Cav3 T inh: 1.2; CYP2C9 activ: 1.1; CYP2C19 inhib: -6; CYP2C19 activ: 1.1

What do the screens show for `C#CCOCCOCCOCCNc1nc(N2CCN(C(=O)[C@H](CCC(=O)O)n3cc(C(N)CO)nn3)CC2)nc(N2CCN(C(=O)[C@H](CCC(=O)O)n3cc(C(N)CO)nn3)CC2)n1` (some centres not stated)?
Cav3 T inh: 1.1

What do the screens show for `CCOC(=O)c1c(C)nc2sc3c(=O)n(-c4ccc(OC)cc4)cnc3c2c1-c1ccc(OC)cc1`?
CYP2C9 inh: 80*; Rev-RRE block: 3; Cav3 T inh: 0.041; CYP2C9 activ: 0.2; CYP2C19 inhib: 74*; CYP2C19 activ: 0.3

How did O=c1c2ccccc2nc(SCc2ccccc2)n1Cc1ccco1 do in these assays?
CYP2C9 inh: 37; Rev-RRE block: 12; Cav3 T inh: -5.8*; CYP2C9 activ: 0.6; CYP2C19 inhib: 9; CYP2C19 activ: 0.9

Results for c1ccc(Cn2nnnc2C(c2cccs2)N2CCc3ccccc3C2)cc1 (configuration not stated) ?
CYP2C9 inh: 70*; Cav3 T inh: -3.8*; CYP2C9 activ: 0.3; CYP2C19 inhib: 92*; CYP2C19 activ: 0.1

How did O=C(NCc1n[nH]c(=S)n1-c1ccccc1)c1ccc(S(=O)(=O)N2CCOCC2)cc1 do in these assays?
CYP2C9 inh: -2; Rev-RRE block: -1; Cav3 T inh: 0.01; CYP2C9 activ: 1; CYP2C19 inhib: 0; CYP2C19 activ: 1

How did COC(=O)c1cc2c(s1)CS(=O)C2 (configuration not stated) do in these assays?
Rev-RRE block: 2; Cav3 T inh: -0.14

Results for CC(C)COP(=O)(c1ccc(N(C)C)cc1)C(O)c1ccccn1 (configuration not stated) ?
CYP2C9 inh: 17; Rev-RRE block: 5; Cav3 T inh: 0.44; CYP2C9 activ: 0.8; CYP2C19 inhib: 67*; CYP2C19 activ: 0.3

What do the screens show for `COC1CCCCC1Nc1cccc(SC)c1` (configuration not stated)?
CYP2C9 inh: 9; Rev-RRE block: -3; Cav3 T inh: 0.084; CYP2C9 activ: 0.9; CYP2C19 inhib: 29; CYP2C19 activ: 0.7

Results for CC(C)(C)c1[nH]nc2c1C(c1ccncc1)C(C#N)=C(N)O2 (configuration not stated) ?
CYP2C9 inh: 72*; Rev-RRE block: -3; Cav3 T inh: 0.53; CYP2C9 activ: 0.3; CYP2C19 inhib: 60*; CYP2C19 activ: 0.4

What do the screens show for `O=C(COc1ccc(Cl)cc1)Nc1cnn(Cc2c(Cl)cccc2Cl)c1`?
CYP2C9 inh: 3; Rev-RRE block: 7; Cav3 T inh: -0.16; CYP2C9 activ: 1; CYP2C19 inhib: 5; CYP2C19 activ: 0.9

Results for CCn1c(=O)c2cc(S(=O)(=O)NC3CCCCC3)ccc2n(CC)c1=O ?
CYP2C9 inh: 53*; Rev-RRE block: 11; Cav3 T inh: 0.52; CYP2C9 activ: 0.5; CYP2C19 inhib: 49; CYP2C19 activ: 0.5

How did CSc1nnc(-c2sccc2OCc2ccc(C)cc2)n1C do in these assays?
CYP2C9 inh: 13; Rev-RRE block: 7; Cav3 T inh: -0.16; CYP2C9 activ: 0.9; CYP2C19 inhib: 17; CYP2C19 activ: 0.8

How did COC(=O)c1cccc(COC(=O)c2ccc(CS(=O)(=O)c3ccc(C)cc3)cc2)c1 do in these assays?
CYP2C9 inh: 77*; Rev-RRE block: 6; Cav3 T inh: 0.029; CYP2C9 activ: 0.2; CYP2C19 inhib: 9; CYP2C19 activ: 0.9

How did CC(=O)C[C@H]1c2cc(C(F)(F)F)ccc2S(=O)(=O)N1c1ccc(N(C)C)cc1 do in these assays?
Cav3 T inh: 0.74

How did O=C(CCC1CCCC1)NC1CCCCC1 do in these assays?
CYP2C9 inh: 28; Rev-RRE block: -4; Cav3 T inh: 0.0026; CYP2C9 activ: 0.7; CYP2C19 inhib: 57*; CYP2C19 activ: 0.4

Results for COc1ccc(OC)c(S(=O)(=O)N2C(C)CCCC2C)c1 (configuration not stated) ?
CYP2C9 inh: 85*; Cav3 T inh: 0.54; CYP2C9 activ: 0.1; CYP2C19 inhib: 93*; CYP2C19 activ: 0.1

How did O=C(O)c1ccc(-n2nnnc2SCc2ccccc2F)cc1 do in these assays?
CYP2C9 inh: 19; Rev-RRE block: 6; Cav3 T inh: -4.1*; CYP2C9 activ: 0.8; CYP2C19 inhib: 1; CYP2C19 activ: 1

What do the screens show for `CCOc1cc(C(=O)NCCOC)ccc1OC`?
CYP2C9 inh: -3; Rev-RRE block: 13; Cav3 T inh: 0.75; CYP2C9 activ: 1; CYP2C19 inhib: 2; CYP2C19 activ: 1

How did CCOc1cc(/C=N\NC(=O)Cc2ccccc2)ccc1OCC(=O)Nc1ccc(C)c(C)c1 do in these assays?
CYP2C9 inh: 46; Rev-RRE block: 3; CYP2C9 activ: 0.5; CYP2C19 inhib: -13; CYP2C19 activ: 1.1

How did O=C(Nc1nc(=O)c2ccccc2s1)c1ccc(F)cc1 do in these assays?
Rev-RRE block: 8; Cav3 T inh: 1.3

What do the screens show for `COc1ccc(CCNS(=O)(=O)c2cccc(S(=O)(=O)N3CCCC3)c2)cc1OC`?
CYP2C9 inh: 84*; Cav3 T inh: 0.22; CYP2C9 activ: 0.2; CYP2C19 inhib: 96*; CYP2C19 activ: 0

What do the screens show for `COc1ccc(C(=O)NCc2ccc(C)cc2)cc1S(=O)(=O)N1CCCc2ccccc21`?
CYP2C9 inh: 74*; Rev-RRE block: 9; Cav3 T inh: -3.9; CYP2C9 activ: 0.3; CYP2C19 inhib: 67*; CYP2C19 activ: 0.3
